In ChEMBL document CHEMBL4765319, “Identification of a new series of flavopiridol-like structures as kinase inhibitors with high cytotoxic potency” (Eur J Med Chem, 2020):

Experiments:
K562 [1] = assay: Cell cycle arrest in human K562 cells assessed as accumulation at G0/G1 phase at 100 nM after 24 hrs by propidium iodide staining-based flow cytometric analysis (reference value: 21.4 %); type: functional
NCI-N87 = assay: Antiproliferative activity against human NCI-N87 cells assessed as reduction in cell viability incubated for 72 hrs by CellTiter-Blue fluorescence assay; conditions: NCI-N87, 72 h
Plasmodium falciparum = assay: Inhibition of Plasmodium falciparum GSK3 assessed as residual activity at 10 uM in presence of ATP by ADP-glo luminescent assay relative to control
Method in brief: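 Recombinant P. falciparum GSK3, bacterially expressed, in buffer A (10 mM MgCl2, 1 mM EGTA, 1 mM DTT, 25 mM Tris-HCl pH 7.5, 50 μg/ml heparin). Substrate 0.010 μg/μl GS-1 peptide, 10 μM ATP, ADP-Glo luminescence. Compound at 10 or 1 μM; % residual activity vs DMSO control, mean n = 2.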

[2] = target: T1, Glycogen synthase kinase-3 beta (Homo sapiens, UniProt P49841); assay: Inhibition of human GSK3beta in presence of ATP by ADP-glo luminescent assay
Method in brief: (§1)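 Human kinases tested over roughly 0.0003–10 μM by ADP-Glo luminescence with 10 μM ATP, in duplicate. IC50 is taken from dose-response curves.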
Target sequence in this assay (P49841 whole entry): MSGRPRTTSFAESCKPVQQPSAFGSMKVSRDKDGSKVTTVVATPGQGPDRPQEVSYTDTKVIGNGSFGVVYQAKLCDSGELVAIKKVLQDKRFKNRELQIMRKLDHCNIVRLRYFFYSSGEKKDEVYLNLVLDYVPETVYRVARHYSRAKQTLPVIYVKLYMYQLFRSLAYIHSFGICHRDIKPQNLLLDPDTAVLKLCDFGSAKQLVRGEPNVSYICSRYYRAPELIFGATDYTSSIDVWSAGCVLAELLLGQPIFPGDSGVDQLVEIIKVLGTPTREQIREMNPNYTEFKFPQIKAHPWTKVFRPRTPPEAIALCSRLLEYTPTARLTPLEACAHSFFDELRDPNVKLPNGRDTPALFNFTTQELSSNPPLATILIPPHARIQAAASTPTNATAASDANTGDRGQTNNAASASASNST

K562 [3] = assay: Cell cycle arrest in human K562 cells assessed as increase in accumulation at G2/M phase after 24 hrs by propidium iodide staining-based flow cytometric analysis; type: functional; conditions: dose 25-100 nM
HCT-116 [4] = assay: Cell cycle arrest in human HCT-116 cells assessed as increase in accumulation at G2/M phase after 24 hrs by propidium iodide staining-based flow cytometric analysis; type: functional; conditions: dose 100-500 nM
K562 [5] = assay: Cell cycle arrest in human K562 cells assessed as accumulation at G2/M phase at 50 nM after 24 hrs by propidium iodide staining-based flow cytometric analysis (reference value: 12.9 %); type: functional
HCT-116 [6] = assay: Cell cycle arrest in human HCT-116 cells assessed as accumulation at G0/G1 phase at 100 nM after 24 hrs by propidium iodide staining-based flow cytometric analysis (reference value: 20.9 %); type: functional
CDK9/cyclin T1 = CDK9/cyclin T1 (Homo sapiens, UniProt P50750); assay: Inhibition of human CDK9/cyclin T in presence of ATP by ADP-glo luminescent assay; type: protein-complex assay; method in brief: as §1
Sequence of CDK9/cyclin T1 (O60563 whole entry): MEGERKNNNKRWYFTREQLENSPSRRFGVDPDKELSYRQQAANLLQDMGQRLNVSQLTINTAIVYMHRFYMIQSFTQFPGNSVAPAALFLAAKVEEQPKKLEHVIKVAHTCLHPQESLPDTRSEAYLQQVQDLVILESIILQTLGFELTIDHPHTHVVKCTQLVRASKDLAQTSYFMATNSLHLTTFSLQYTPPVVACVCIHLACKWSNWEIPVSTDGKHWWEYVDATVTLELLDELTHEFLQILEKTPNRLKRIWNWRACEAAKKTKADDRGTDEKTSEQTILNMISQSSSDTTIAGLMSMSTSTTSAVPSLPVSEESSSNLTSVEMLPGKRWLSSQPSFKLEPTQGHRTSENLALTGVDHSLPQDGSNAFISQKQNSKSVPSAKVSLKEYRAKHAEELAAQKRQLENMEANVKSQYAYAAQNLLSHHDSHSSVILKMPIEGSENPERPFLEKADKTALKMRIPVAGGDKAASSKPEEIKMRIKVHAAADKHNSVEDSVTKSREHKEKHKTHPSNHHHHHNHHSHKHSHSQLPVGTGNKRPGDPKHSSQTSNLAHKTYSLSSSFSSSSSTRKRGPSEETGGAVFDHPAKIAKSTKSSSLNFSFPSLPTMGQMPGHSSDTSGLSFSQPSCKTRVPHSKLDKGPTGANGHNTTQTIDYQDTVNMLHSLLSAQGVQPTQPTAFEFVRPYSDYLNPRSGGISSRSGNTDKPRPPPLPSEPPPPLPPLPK
Sequence of CDK9/cyclin T1 (P50750 whole entry): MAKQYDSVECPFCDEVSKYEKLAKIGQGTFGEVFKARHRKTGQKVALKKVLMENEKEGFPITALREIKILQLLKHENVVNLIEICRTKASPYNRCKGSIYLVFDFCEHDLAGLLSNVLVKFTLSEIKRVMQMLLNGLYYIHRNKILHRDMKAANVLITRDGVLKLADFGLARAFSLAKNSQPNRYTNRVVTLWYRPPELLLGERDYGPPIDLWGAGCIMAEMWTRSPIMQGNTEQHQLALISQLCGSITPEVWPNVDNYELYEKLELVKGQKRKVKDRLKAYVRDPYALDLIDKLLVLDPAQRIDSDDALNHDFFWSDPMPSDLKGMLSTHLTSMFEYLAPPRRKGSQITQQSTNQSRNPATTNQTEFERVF

HCT-116 [7] = assay: Cell cycle arrest in human HCT-116 cells assessed as accumulation at G0/G1 phase at 500 nM after 24 hrs by propidium iodide staining-based flow cytometric analysis (reference value: 20.9 %); type: functional
HCT-116 [8] = assay: Antiproliferative activity against human HCT-116 cells assessed as reduction in cell viability incubated for 72 hrs by CellTiter-Blue fluorescence assay; conditions: HCT-116, 72 h
K562 [9] = assay: Antiproliferative activity against human K562 cells assessed as reduction in cell viability incubated for 72 hrs by CellTiter-Blue resazurin fluorescence assay; conditions: K562, 72 h
[10] = target: Cyclin-dependent kinase 5/CDK5 activator 1 (Homo sapiens) (UniProt Q00535+Q15078); assay: Inhibition of human CDK5/p25 assessed as residual activity at 1 uM in presence of ATP by ADP-glo luminescent assay relative to control; type: protein-complex assay
Sequence of Cyclin-dependent kinase 5/CDK5 activator 1 (Homo sapiens) (Q00535 whole entry): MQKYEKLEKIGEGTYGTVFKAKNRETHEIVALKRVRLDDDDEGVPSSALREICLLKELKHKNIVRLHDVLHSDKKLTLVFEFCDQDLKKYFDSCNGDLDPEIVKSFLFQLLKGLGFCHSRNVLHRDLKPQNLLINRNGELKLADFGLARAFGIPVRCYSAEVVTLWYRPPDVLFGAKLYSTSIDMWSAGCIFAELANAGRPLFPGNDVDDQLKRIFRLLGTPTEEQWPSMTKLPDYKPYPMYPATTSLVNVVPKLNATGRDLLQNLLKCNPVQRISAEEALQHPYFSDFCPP
Sequence of Cyclin-dependent kinase 5/CDK5 activator 1 (Homo sapiens) (Q15078 99-307 partner limits assumed): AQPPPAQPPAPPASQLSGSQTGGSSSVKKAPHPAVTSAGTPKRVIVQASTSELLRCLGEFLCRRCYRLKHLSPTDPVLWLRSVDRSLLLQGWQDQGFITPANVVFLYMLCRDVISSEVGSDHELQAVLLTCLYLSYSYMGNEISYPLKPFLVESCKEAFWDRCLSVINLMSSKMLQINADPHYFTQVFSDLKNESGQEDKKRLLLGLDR
Method in brief: (§2)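 Human kinases assayed by ADP-Glo luminescence with 10 μM ATP, compound at 10 or 1 μM. Activity is expressed as % of maximal activity relative to a DMSO control, mean n = 2.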

[11] = target: Cyclin-dependent kinase 5/CDK5 activator 1 (Homo sapiens, UniProt Q00535); assay: Inhibition of human CDK5/p25 in presence of ATP by ADP-glo luminescent assay; type: protein-complex assay; method in brief: as §1
Sequence of Cyclin-dependent kinase 5/CDK5 activator 1 (Q00535 whole entry): as the sequence (Q00535 whole entry) above
Sequence of Cyclin-dependent kinase 5/CDK5 activator 1 (Q15078 whole entry, further chain): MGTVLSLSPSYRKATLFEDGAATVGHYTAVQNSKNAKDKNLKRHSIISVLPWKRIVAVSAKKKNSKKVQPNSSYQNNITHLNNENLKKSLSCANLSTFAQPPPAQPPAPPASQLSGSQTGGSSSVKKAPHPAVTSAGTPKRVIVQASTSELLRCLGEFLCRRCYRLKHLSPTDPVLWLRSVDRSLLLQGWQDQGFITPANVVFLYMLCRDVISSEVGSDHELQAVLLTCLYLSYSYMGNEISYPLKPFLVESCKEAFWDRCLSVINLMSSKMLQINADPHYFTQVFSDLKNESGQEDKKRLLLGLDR

SK-BR-3 = assay: Antiproliferative activity against human SK-BR-3 cells assessed as reduction in cell viability incubated for 72 hrs by CellTiter-Blue fluorescence assay; conditions: SK-BR-3, 72 h
K562 [12] = assay: Cell cycle arrest in human K562 cells assessed as accumulation at S phase at 100 nM after 24 hrs by propidium iodide staining-based flow cytometric analysis (reference value: […]); type: functional
[13] = target: T1, Glycogen synthase kinase-3 beta; assay: Potency index, ratio of flavopiridol IC50 to test compound IC50 for human GSK3beta in presence of ATP by ADP-glo luminescent assay
Target sequence in this assay (P49841 whole entry, looked up): as the sequence (P49841 whole entry) above

Leishmania major = assay: Inhibition of Leishmania major CK1 assessed as residual activity at 10 uM in presence of ATP by ADP-glo luminescent assay relative to control
K562 [14] = assay: Cell cycle arrest in human K562 cells assessed as accumulation at S phase at 50 nM after 24 hrs by propidium iodide staining-based flow cytometric analysis (reference value: […]); type: functional
HCT-116 [15] = assay: Cell cycle arrest in human HCT-116 cells assessed as accumulation at G2/M phase at 100 nM after 24 hrs by propidium iodide staining-based flow cytometric analysis (reference value: 31.5 %); type: functional
Sus scrofa [16] = species on record: Sus scrofa; assay: Inhibition of porcine CK1delta/epsilon assessed as residual activity at 1 uM in presence of ATP by ADP-glo luminescent assay relative to control
K562 [17] = assay: Cell cycle arrest in human K562 cells assessed as increase in accumulation at G0/G1 phase after 24 hrs by propidium iodide staining-based flow cytometric analysis; type: functional; conditions: dose 25-100 nM
Sus scrofa [18] = species on record: Sus scrofa; assay: Inhibition of porcine CK1delta/epsilon assessed as residual activity at 10 uM in presence of ATP by ADP-glo luminescent assay relative to control
[19] = target: CDK2/Cyclin A2 (Homo sapiens) (UniProt P24941+P20248); assay: Inhibition of human CDK2/cyclin A assessed as residual activity at 1 uM in presence of ATP by ADP-glo luminescent assay relative to control; type: protein-complex assay; method in brief: as §2
[20] = target: CDK9/cyclin T1 (Homo sapiens) (UniProt O60563+P50750); assay: Inhibition of human CDK9/cyclin T assessed as residual activity at 1 uM in presence of ATP by ADP-glo luminescent assay relative to control; type: protein-complex assay; method in brief: as §2
Sus scrofa [21] = species on record: Sus scrofa; assay: Inhibition of porcine GSK3alpha/beta assessed as residual activity at 10 uM in presence of ATP by ADP-glo luminescent assay relative to control
Method in brief: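 Porcine brain GSK3α/β, native and affinity-purified. Assayed by ADP-Glo luminescence with 10 μM ATP and 0.010 μg/μl GS-1 peptide substrate. Buffer A: 10 mM MgCl2, 1 mM EGTA, 1 mM DTT, 25 mM Tris-HCl pH 7.5, 50 μg/ml heparin. Compound tested at 10 or 1 μM. Result is % of maximal activity versus DMSO control, mean of n = 2.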

HCT-116 [22] = assay: Cell cycle arrest in human HCT-116 cells assessed as accumulation at G2/M phase at 500 nM after 24 hrs by propidium iodide staining-based flow cytometric analysis (reference value: 31.5 %); type: functional
HCT-116 [23] = assay: Cell cycle arrest in human HCT-116 cells assessed as accumulation at S phase at 200 nM after 24 hrs by propidium iodide staining-based flow cytometric analysis (reference value: 47.6 %); type: functional
CDK2/Cyclin A2 = CDK2/Cyclin A2 (Homo sapiens, UniProt P24941); assay: Inhibition of human CDK2/cyclin A in presence of ATP by ADP-glo luminescent assay; type: protein-complex assay; method in brief: as §1

Compound `CN1CC=C(c2c(O)cc(O)c3c(=O)cc(-c4ccc(Sc5nc6ccccc6n5C)cc4Cl)oc23)CC1` has an Activity (K562 [1]) of 50.3%, an IC50 (NCI-N87) of 49 nM and an Activity (Plasmodium falciparum) of 46%. The IC50 [2] was 59 nM, the Activity (K562 [3]) was “Dose-dependent effect” and the Activity (HCT-116 [4]) was “Dose-dependent effect”. For the same compound, the Activity (K562 [5]) was 22.7%, the Activity (HCT-116 [6]) was 20.6% and the IC50 (CDK9/cyclin T1) was 64 nM. It also gave an Activity (HCT-116 [7]) of 34.8%, an IC50 (HCT-116 [8]) of 81 nM and an IC50 (K562 [9]) of 50.8 nM. It also gave an Activity [10] of 68%, an IC50 [11] of 1090 nM and an IC50 (SK-BR-3) of 53.7 nM. It also gave an Activity (K562 [12]) of 21%, a Ratio IC50 [13] of 20 and an Activity (Leishmania major) of 38%. For the same compound, the Activity (K562 [14]) was 49.4%, the Activity (HCT-116 [15]) was 30.7% and the Activity (Sus scrofa [16]) was 90%. The Activity (K562 [17]) was “Dose-dependent effect”, the Activity (Sus scrofa [18]) was 62% and the Activity [19] was 87%. The Activity [20] was 1%, the Activity (Sus scrofa [21]) was 10% and the Activity (HCT-116 [22]) was 40%. For the same compound, the Activity (HCT-116 [23]) was 43.1% and the IC50 (CDK2/Cyclin A2) was 1730 nM.
